Assay [1] has as its target Estrogen receptor beta (Homo sapiens) (UniProt Q92731). The assay can be described thus: Relative binding affinity to human recombinant ERbeta receptor using [3H]E2 as substrate after 1 hr by liquid scintillation counting relative to E2. The method in brief: (§1)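 Recombinant human ERα or ERβ (0.25 pmol) incubated 1 h at rt with [3H]-E2 (10 nM) and compound in DMSO (5% final). Nonspecific binding defined with diethylstilbestrol 10 μM. Bound complex captured on hydroxyapatite, washed, resuspended in ethanol, counted by liquid scintillation. Concentrations displacing 50% of bound label compared with E2, which is set at 100%.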

In assay [2] the target is T1, Estrogen receptor (Homo sapiens) (UniProt P03372).
T1 sequence (whole entry): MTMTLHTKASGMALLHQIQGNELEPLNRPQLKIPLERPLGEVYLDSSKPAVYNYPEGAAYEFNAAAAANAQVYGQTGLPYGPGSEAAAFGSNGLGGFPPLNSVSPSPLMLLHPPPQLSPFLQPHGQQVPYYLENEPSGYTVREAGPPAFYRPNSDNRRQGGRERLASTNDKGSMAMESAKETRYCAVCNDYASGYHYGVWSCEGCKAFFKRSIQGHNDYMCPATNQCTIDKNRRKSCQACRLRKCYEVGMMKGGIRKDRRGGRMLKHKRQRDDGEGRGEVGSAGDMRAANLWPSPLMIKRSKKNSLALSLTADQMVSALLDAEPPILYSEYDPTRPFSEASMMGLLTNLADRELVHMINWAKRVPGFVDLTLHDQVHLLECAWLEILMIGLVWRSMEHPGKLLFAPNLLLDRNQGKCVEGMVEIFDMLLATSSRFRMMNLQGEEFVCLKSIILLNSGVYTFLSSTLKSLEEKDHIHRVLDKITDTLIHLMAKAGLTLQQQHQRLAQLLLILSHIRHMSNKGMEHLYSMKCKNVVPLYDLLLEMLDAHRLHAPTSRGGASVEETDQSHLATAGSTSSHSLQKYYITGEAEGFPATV
The assay can be described thus: Relative binding affinity to human recombinant ERalpha receptor using [3H]E2 as substrate after 1 hr by liquid scintillation counting relative to E2. The method in brief:
as §1

Assay [3] has as its target T2, 17-beta-hydroxysteroid dehydrogenase type 1 (Homo sapiens, UniProt P14061).
T2 sequence (P14061 whole entry): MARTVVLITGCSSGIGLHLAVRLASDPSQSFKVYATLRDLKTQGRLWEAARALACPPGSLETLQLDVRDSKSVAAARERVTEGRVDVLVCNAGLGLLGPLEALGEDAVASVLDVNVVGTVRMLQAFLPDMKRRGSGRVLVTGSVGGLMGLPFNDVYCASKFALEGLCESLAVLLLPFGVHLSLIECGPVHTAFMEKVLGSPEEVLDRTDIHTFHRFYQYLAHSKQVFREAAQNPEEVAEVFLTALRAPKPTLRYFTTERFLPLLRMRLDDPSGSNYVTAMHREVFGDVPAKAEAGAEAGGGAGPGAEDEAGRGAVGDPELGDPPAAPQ
Put plainly: Inhibition of 17betaHSD1 in human T47D cells using [3H]E1 as substrate incubated for 30 mins prior to substrate addition measured after 30 mins by radioflow detection assay. The format is cell-based. The method in brief:
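T47D cells kept in RPMI 1640 with 10% FCS, glutamine, insulin-zinc, pyruvate, antibiotics. Seeded at 5 × 10^5 cells/well in DMEM with FCS, switched to serum-free DMEM after 24 h. Compound added in DMSO (1% final), 30 min preincubation at 37 °C, 5% CO2. Then unlabeled + [3H]-E1 (50 nM final) for 30 min. Steroids extracted into diethylether. Mean of three determinations.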

The target of assay [4] is T2, 17-beta-hydroxysteroid dehydrogenase type 1. Put plainly: Inhibition of human placenta cytosolic 17betaHSD1 using [3H]E1 as substrate after 10 mins by radioflow detection assay. The procedure, abridged: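 Cytosolic 17β-HSD1 from fresh human placenta, obtained by ammonium sulfate precipitation. Incubated at 37 °C in 50 mM phosphate buffer with 20% glycerol and EDTA, with NADH 500 μM and compound (DMSO 1% final). Started with unlabeled + [3H]-E1 (500 nM final), stopped after 10 min with HgCl2, ether-extracted. E1/E2 quantified by radioflow HPLC as % conversion. At least three independent experiments.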

Assay [5] has as its target T3, 17-beta-hydroxysteroid dehydrogenase type 2 (Homo sapiens, UniProt P37059).
T3 sequence (P37059 whole entry): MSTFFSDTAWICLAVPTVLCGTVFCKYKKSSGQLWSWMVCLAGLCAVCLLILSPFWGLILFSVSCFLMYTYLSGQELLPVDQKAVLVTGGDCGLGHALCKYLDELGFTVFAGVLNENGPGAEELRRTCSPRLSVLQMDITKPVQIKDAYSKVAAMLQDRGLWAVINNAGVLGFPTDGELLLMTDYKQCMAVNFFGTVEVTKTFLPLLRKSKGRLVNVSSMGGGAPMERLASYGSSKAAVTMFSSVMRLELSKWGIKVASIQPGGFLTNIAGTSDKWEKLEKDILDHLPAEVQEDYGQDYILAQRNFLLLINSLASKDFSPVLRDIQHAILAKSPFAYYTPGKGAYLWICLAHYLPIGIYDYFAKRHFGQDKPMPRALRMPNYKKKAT
Put plainly: Inhibition of human placenta microsomal 17betaHSD2 using [3H]E2 as substrate after 20 mins by radioflow detection assay. The procedure, abridged:
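Microsomal (pellet) fraction of fresh human placenta incubated with NAD+ 1500 μM, compound, and unlabeled + [3H]-E2 (500 nM final) for 20 min at 37 °C. Stopped with 1 mM HgCl2, ether-extracted. Steroids separated by HPLC with radioflow detection, conversion computed. Mean of three determinations.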

Assay [6] is filed under the species Callithrix jacchus. Put plainly: Inhibition of mormoset placenta microsomal 17betaHSD2 using [3H]E2 as substrate at 50 nM after 20 mins by radioflow detection assay.
Assay [7] is filed under the species Callithrix jacchus. Put plainly: Inhibition of mormoset placenta cytosolic 17betaHSD1 using [3H]E1 as substrate at 50 nM after 10 mins by radioflow detection assay.
Assay [8] concerns the target T4, 17-beta-hydroxysteroid dehydrogenase type 1 (Homo sapiens) (UniProt P14061).
T4 sequence (whole entry): T2 sequence (P14061 whole entry)
Put plainly: Inhibition of human placenta cytosolic 17betaHSD1 using [3H]E1 as substrate at 10 nM after 10 mins by radioflow detection assay.

Chain of Estrogen receptor beta (Homo sapiens) (Q92731 whole entry): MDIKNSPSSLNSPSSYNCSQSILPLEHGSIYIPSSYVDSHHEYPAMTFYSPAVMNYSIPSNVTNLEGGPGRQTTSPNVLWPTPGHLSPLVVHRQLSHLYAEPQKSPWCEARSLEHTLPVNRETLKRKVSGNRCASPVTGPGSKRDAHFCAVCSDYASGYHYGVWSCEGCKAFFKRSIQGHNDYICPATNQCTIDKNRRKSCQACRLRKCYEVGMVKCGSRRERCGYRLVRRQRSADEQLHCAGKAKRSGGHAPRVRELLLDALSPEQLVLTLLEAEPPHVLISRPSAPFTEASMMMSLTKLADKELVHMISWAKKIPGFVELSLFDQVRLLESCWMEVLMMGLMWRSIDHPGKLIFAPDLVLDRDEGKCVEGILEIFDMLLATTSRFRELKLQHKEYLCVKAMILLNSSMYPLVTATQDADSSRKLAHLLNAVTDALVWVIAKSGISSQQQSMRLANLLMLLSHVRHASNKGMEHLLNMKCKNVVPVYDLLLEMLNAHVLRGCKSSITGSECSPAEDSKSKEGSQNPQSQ

The term IC50 denotes the concentration that gives 50% inhibition. Lower therefore signals greater potency in that assay. The inhibition is the share of the control response that was lost under treatment. Lower therefore signals a weak effect. In the case of `Cc1cccc(S(=O)(=O)Nc2cccc(-c3c(O)ccc4cc(-c5cccc(O)c5)ccc34)c2)c1`, the RBA in assay [1] and in assay [2] was less than 0.1% throughout. Also, the half-inhibitory concentration (IC50) in assay [3] is 440 nM; in assay [4], 33 nM; in assay [5], 446 nM. Further, the inhibition was 11% in the assay listed under Callithrix jacchus [6] and less than 10% in the assay filed under Callithrix jacchus [7].
As for `O=S(=O)(Nc1cccc(-c2c(O)ccc3cc(-c4cccc(O)c4)ccc23)c1)c1ccc(Br)cc1OC(F)(F)F`, the RBA in assay [1] and in assay [2] was less than 0.1% throughout. In addition, the inhibition in assay [8] was greater than 30%; in the assay filed under Callithrix jacchus [6], less than 10%; in the assay listed under Callithrix jacchus [7], less than 10%. The figures for the IC50 in assay [4] and in assay [5] were 74 nM and 213 nM, respectively.
As for `O=[N+]([O-])c1ccccc1S(=O)(=O)Nc1cccc(-c2c(O)ccc3cc(-c4cccc(O)c4)ccc23)c1`, the RBA in assay [1] and in assay [2] was less than 0.1% throughout. Further, the inhibition in assay [8] was greater than 30%; in the assay listed under Callithrix jacchus [6], 21%; in the assay listed under Callithrix jacchus [7], less than 10%. Moreover, the results for the half-maximal inhibitory concentration (IC50) in assay [3], in assay [4] and in assay [5] were 462 nM, 17 nM and 238 nM, respectively.
`Cc1ccccc1S(=O)(=O)Nc1cccc(-c2c(O)ccc3cc(-c4cccc(O)c4)ccc23)c1`: the RBA in assay [1] and in assay [2] was less than 0.1% throughout. Besides, the IC50 in assay [3] stood at 525 nM; in assay [4], 31 nM; in assay [5] it was 188 nM. In addition, the inhibition in the assay filed under Callithrix jacchus [6] was less than 10%; in the assay filed under Callithrix jacchus [7] it was 20%.
As to `N#Cc1ccc(S(=O)(=O)Nc2cccc(-c3c(O)ccc4cc(-c5cccc(O)c5)ccc34)c2)cc1`, the RBA in assay [1] and in assay [2] was less than 0.1% in each case. Also, the results for the IC50 in assay [3], in assay [4] and in assay [5] were 555 nM, 25 nM and 825 nM, respectively. Moreover, the inhibition turned out to be 30% in the assay filed under Callithrix jacchus [6] and 25% in the assay filed under Callithrix jacchus [7].
As for `O=[N+]([O-])c1ccc(S(=O)(=O)Nc2cccc(-c3c(O)ccc4cc(-c5cccc(O)c5)ccc34)c2)cc1`, the RBA in assay [1] and in assay [2] was less than 0.1% in each case. Moreover, the inhibition in assay [8] was greater than 30%; in the assay listed under Callithrix jacchus [6], 13%; in the assay listed under Callithrix jacchus [7], 28%. Besides, the IC50 in assay [3] is 753 nM; in assay [4], 49 nM; in assay [5], 1060 nM.
On to `O=S(=O)(Nc1cccc(-c2c(O)ccc3cc(-c4cccc(O)c4)ccc23)c1)c1cccs1`, for which the RBA in assay [1] and in assay [2] was less than 0.1% in each case. The inhibition in assay [8] is greater than 30%; in the assay filed under Callithrix jacchus [6], 18%; in the assay listed under Callithrix jacchus [7] it was 25%. Besides, the results for the IC50 in assay [3], in assay [4] and in assay [5] were 316 nM, 28 nM and 1100 nM, respectively.
On to `O=S(=O)(Nc1cccc(-c2c(O)ccc3cc(-c4cccc(O)c4)ccc23)c1)c1ccc(F)cc1`, for which the RBA in assay [1] and in assay [2] was less than 0.1% in each case. Also, the IC50 was 637 nM in assay [3], 53 nM in assay [4] and 834 nM in assay [5]. For the same molecule, the inhibition in the assay filed under Callithrix jacchus [6] amounted to 20%; in the assay listed under Callithrix jacchus [7], 24%.
In the case of `O=S(=O)(c1ccccc1)n1ccc2c(-c3c(O)ccc4cc(-c5cccc(O)c5)ccc34)cccc21`, the RBA in assay [1] and in assay [2] was less than 0.1% in each case. The IC50 was determined as 1100 nM in assay [3], 32 nM in assay [4] and 391 nM in assay [5]. The inhibition in the assay filed under Callithrix jacchus [6] was 43%; in the assay filed under Callithrix jacchus [7], 79%.
For `Cc1ccc(S(=O)(=O)Nc2cccc(-c3c(O)ccc4cc(-c5cccc(O)c5)ccc34)c2)cc1`, the RBA in assay [1] and in assay [2] was less than 0.1% throughout. Further, the values for the IC50 in assay [3], in assay [4] and in assay [5] were 633 nM, 35 nM and 367 nM, respectively. The figures for the inhibition in the assay filed under Callithrix jacchus [6] and in the assay listed under Callithrix jacchus [7] were 11% and less than 10%, respectively.
Take `N#Cc1cccc(S(=O)(=O)Nc2cccc(-c3c(O)ccc4cc(-c5cccc(O)c5)ccc34)c2)c1`: the RBA in assay [1] and in assay [2] was less than 0.1% in each case. Further, the inhibition in assay [8] was greater than 30%; in the assay filed under Callithrix jacchus [6], less than 10%; in the assay listed under Callithrix jacchus [7], 11%. The IC50 in assay [3] turned out to be 402 nM; in assay [4], 30 nM; in assay [5], 607 nM.
For `CC(=O)Nc1ccc(S(=O)(=O)Nc2cccc(-c3c(O)ccc4cc(-c5cccc(O)c5)ccc34)c2)cc1`, the RBA in assay [1] and in assay [2] was less than 0.1% throughout. The IC50 was 240 nM in assay [3], 12 nM in assay [4] and 408 nM in assay [5]. Also, the results for the inhibition in the assay listed under Callithrix jacchus [6] and in the assay filed under Callithrix jacchus [7] were less than 10% and 31%, respectively.
Regarding `O=S(=O)(Nc1cccc(-c2c(O)ccc3cc(-c4cccc(O)c4)ccc23)c1)c1cccc(F)c1`, the RBA in assay [1] and in assay [2] was less than 0.1% in each case. The inhibition in assay [8] was greater than 30%; in the assay listed under Callithrix jacchus [6], 33%; in the assay listed under Callithrix jacchus [7] it was less than 10%. Besides, the half-inhibitory concentration (IC50) in assay [3] was 462 nM; in assay [4] it was 22 nM; in assay [5], 396 nM.
Turning to `O=S(=O)(Nc1cccc(-c2c(O)ccc3cc(-c4cccc(O)c4)ccc23)c1)c1ccccc1F`, the RBA in assay [1] and in assay [2] was less than 0.1% in each case. The IC50 was determined as 429 nM in assay [3], 29 nM in assay [4] and 749 nM in assay [5]. Further, the inhibition in the assay filed under Callithrix jacchus [6] is less than 10%; in the assay filed under Callithrix jacchus [7] it was 19%.
For `O=S(=O)(c1ccccc1)n1ccc2ccc(-c3c(O)ccc4cc(-c5cccc(O)c5)ccc34)cc21`, the IC50 in assay [4] was found to be 519 nM; in assay [5] it was 996 nM. The figures for the inhibition in the assay filed under Callithrix jacchus [6] and in the assay filed under Callithrix jacchus [7] were 12% and 14%, respectively.
In the case of `O=[N+]([O-])c1ccc(S(=O)(=O)Nc2cccc(-c3c(O)ccc4cc(-c5cccc(O)c5)ccc34)c2)c([N+](=O)[O-])c1`, the RBA in assay [1] and in assay [2] was less than 0.1% each time. For the same molecule, the half-maximal inhibitory concentration (IC50) was 690 nM in assay [4] and 371 nM in assay [5]. Also, the inhibition was found to be 36% in the assay listed under Callithrix jacchus [6] and 16% in the assay filed under Callithrix jacchus [7].
Regarding `O=S(=O)(Nc1cccc(-c2c(O)ccc3cc(-c4cccc(O)c4)ccc23)c1)c1ccc(O)cc1`, the RBA in assay [1] and in assay [2] was less than 0.1% each time. Further, the IC50 in assay [3] is 1010 nM; in assay [4], 19 nM; in assay [5], 352 nM. Moreover, the inhibition in the assay listed under Callithrix jacchus [6] is 30%; in the assay filed under Callithrix jacchus [7] it was less than 10%.

The values are drawn from ChEMBL document CHEMBL2040729, “Lead optimization of 17β-HSD1 inhibitors of the (hydroxyphenyl)naphthol sulfonamide type for the treatment of endometriosis” (J Med Chem, 2012).
